Legend:
Assay type in all cases: cell-based
[1] = biological target: Histone-lysine N-methyltransferase EZH2 (Mus musculus) (UniProt Q61188); experiment: Inhibition of EZH2 in mouse B16-F1 migrating cells assessed as fold change in H3K27me3-independent regulated Pwwp2b-mRNA expression at 3 uM measured by […] analysis relative to control cells
How it was run: (§1)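 Confluent B16-F1 cells on fibronectin-coated plates were scratched at multiple sites, washed once with DMEM and left to migrate 3 h in growth medium (37 °C, 7% CO2); unscratched cells served as control. GSK343 (3 µM) was added 3 h before lysis. Poly A mRNA was sequenced (RNA-seq), with 5 replicates for untreated and 3 for treated cells. Differential expression was called by linear model with batch correction, at FDR <0.05 and fold change ≥1.3.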

[2] = biological target: Histone-lysine N-methyltransferase EZH2 (Mus musculus) (UniProt Q61188); experiment: Inhibition of EZH2 in mouse B16-F1 migrating cells assessed as fold change in H3K27me3-independent regulated Cep152-mRNA expression at 3 uM measured by ChIP-seq analysis relative to control cells; how it was run: as §1
[3] = biological target: Histone-lysine N-methyltransferase EZH2 (Mus musculus) (UniProt Q61188); experiment: Inhibition of EZH2 in mouse B16-F1 migrating cells assessed as fold change in H3K27me3-buffered regulated Lrp4-mRNA expression at 3 uM measured by […] analysis relative to control cells
How it was run: (§2)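 Confluent B16-F1 cells on fibronectin-coated plates, cultured at 37 °C and 7% CO2, were scratched at multiple sites to induce migration. They were then held 3 h in growth medium containing 3 µM GSK343, with the inhibitor added 3 h before lysis. Unscratched cells served as controls. Poly A mRNA was analysed by RNA-seq (n=3 GSK343, n=5 controls). Linear models removed batch effects, and buffered genes were those altered only under GSK343 (FDR <0.05, fold change >1.3).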

[4] = biological target: Histone-lysine N-methyltransferase EZH2 (Mus musculus) (UniProt Q61188); experiment: Inhibition of EZH2 in mouse B16-F1 migrating cells assessed as fold change in H3K27me3-independent regulated Tmem179-mRNA expression at 3 uM measured by […] analysis relative to control cells; how it was run: as §1
[5] = biological target: Histone-lysine N-methyltransferase EZH2 (Mus musculus) (UniProt Q61188); experiment: Inhibition of EZH2 in mouse B16-F1 migrating cells assessed as fold change in H3K27me3-buffered regulated Tfcp2-mRNA expression at 3 uM measured by […] analysis relative to control cells; how it was run: as §1
[6] = biological target: Histone-lysine N-methyltransferase EZH2 (Mus musculus) (UniProt Q61188); experiment: Inhibition of EZH2 in mouse B16-F1 migrating cells assessed as fold change in H3K27me3-buffered regulated Ankrd26-mRNA expression at 3 uM measured by […] analysis relative to control cells; how it was run: as §2
[7] = biological target: Histone-lysine N-methyltransferase EZH2 (Mus musculus) (UniProt Q61188); experiment: Inhibition of EZH2 in mouse B16-F1 migrating cells assessed as fold change in H3K27me3-buffered regulated Snhg5-mRNA expression at 3 uM measured by […] analysis relative to control cells; how it was run: as §1
[8] = biological target: Histone-lysine N-methyltransferase EZH2 (Mus musculus) (UniProt Q61188); experiment: Inhibition of EZH2 in mouse B16-F1 migrating cells assessed as fold change in H3K27me3-dependent regulated Gm43909-mRNA expression at 3 uM measured by […] analysis relative to control cells; how it was run: as §1
[9] = biological target: Histone-lysine N-methyltransferase EZH2 (Mus musculus) (UniProt Q61188); experiment: Inhibition of EZH2 in mouse B16-F1 migrating cells assessed as fold change in H3K27me3-independent regulated Cntnap1-mRNA expression at 3 uM measured by […] analysis relative to control cells; how it was run: as §1
[10] = biological target: Histone-lysine N-methyltransferase EZH2 (Mus musculus) (UniProt Q61188); experiment: Inhibition of EZH2 in mouse B16-F1 migrating cells assessed as fold change in H3K27me3-buffered regulated Map3k1-mRNA expression at 3 uM measured by […] analysis relative to control cells; how it was run: as §2
[11] = biological target: T1, RNA polymerase II (Mus musculus) (UniProt P08775+Q8CFI7+P97760+A0A3Q4L2S8+Q80UW8+P61219+P62488+Q923G2+P60898+O08740+Q63871+P62876); experiment: Inhibition of RNA polymerase II in mouse B16-F1 migrating cells assessed as fold change in Kif18a-RNA stability at 0.1 mM measured by ChIP-seq analysis relative to control cells
[12] = biological target: T1, RNA polymerase II (Mus musculus); experiment: Inhibition of RNA polymerase II in mouse B16-F1 migrating cells assessed as fold change in Zfp280c-RNA stability at 0.1 mM measured by […] analysis relative to control cells
[13] = biological target: T1, RNA polymerase II (Mus musculus); experiment: Inhibition of RNA polymerase II in mouse B16-F1 migrating cells assessed as fold change in Pgp-RNA stability at 0.1 mM measured by […] analysis relative to control cells
[14] = biological target: T1, RNA polymerase II (Mus musculus); experiment: Inhibition of RNA polymerase II in mouse B16-F1 migrating cells assessed as fold change in Uba52-RNA stability at 0.1 mM measured by […] analysis relative to control cells
[15] = biological target: T1, RNA polymerase II (Mus musculus); experiment: Inhibition of RNA polymerase II in mouse B16-F1 migrating cells assessed as fold change in Lamp2-RNA stability at 0.1 mM measured by ChIP-seq analysis relative to control cells
[16] = biological target: T1, RNA polymerase II (Mus musculus); experiment: Inhibition of RNA polymerase II in mouse B16-F1 migrating cells assessed as fold change in Vps72-RNA stability at 0.1 mM measured by […] analysis relative to control cells
[17] = biological target: T1, RNA polymerase II (Mus musculus); experiment: Inhibition of RNA polymerase II in mouse B16-F1 migrating cells assessed as fold change in Yes1-RNA stability at 0.1 mM measured by […] analysis relative to control cells
[18] = biological target: T1, RNA polymerase II (Mus musculus); experiment: Inhibition of RNA polymerase II in mouse B16-F1 migrating cells assessed as fold change in Dock10-RNA stability at 0.1 mM measured by ChIP-seq analysis relative to control cells
[19] = biological target: T1, RNA polymerase II (Mus musculus); experiment: Inhibition of RNA polymerase II in mouse B16-F1 migrating cells assessed as fold change in Zfp367-RNA stability at 0.1 mM measured by […] analysis relative to control cells
[20] = biological target: T1, RNA polymerase II (Mus musculus); experiment: Inhibition of RNA polymerase II in mouse B16-F1 migrating cells assessed as fold change in Repin1-RNA stability at 0.1 mM measured by […] analysis relative to control cells
[21] = biological target: T1, RNA polymerase II (Mus musculus); experiment: Inhibition of RNA polymerase II in mouse B16-F1 migrating cells assessed as fold change in Lgals3-RNA stability at 0.1 mM measured by ChIP-seq analysis relative to control cells
[22] = biological target: T1, RNA polymerase II (Mus musculus); experiment: Inhibition of RNA polymerase II in mouse B16-F1 migrating cells assessed as fold change in Acbd6-RNA stability at 0.1 mM measured by […] analysis relative to control cells
[23] = biological target: T1, RNA polymerase II (Mus musculus); experiment: Inhibition of RNA polymerase II in mouse B16-F1 migrating cells assessed as fold change in Fxr1-RNA stability at 0.1 mM measured by ChIP-seq analysis relative to control cells
[24] = biological target: T1, RNA polymerase II (Mus musculus); experiment: Inhibition of RNA polymerase II in mouse B16-F1 migrating cells assessed as fold change in Rpl7-RNA stability at 0.1 mM measured by […] analysis relative to control cells
[25] = biological target: T1, RNA polymerase II (Mus musculus); experiment: Inhibition of RNA polymerase II in mouse B16-F1 migrating cells assessed as fold change in Vegfa-RNA stability at 0.1 mM measured by […] analysis relative to control cells
[26] = biological target: T1, RNA polymerase II (Mus musculus); experiment: Inhibition of RNA polymerase II in mouse B16-F1 migrating cells assessed as fold change in Mastl-RNA stability at 0.1 mM measured by ChIP-seq analysis relative to control cells

Sequence of Histone-lysine N-methyltransferase EZH2 (Mus musculus) (Q61188 whole entry): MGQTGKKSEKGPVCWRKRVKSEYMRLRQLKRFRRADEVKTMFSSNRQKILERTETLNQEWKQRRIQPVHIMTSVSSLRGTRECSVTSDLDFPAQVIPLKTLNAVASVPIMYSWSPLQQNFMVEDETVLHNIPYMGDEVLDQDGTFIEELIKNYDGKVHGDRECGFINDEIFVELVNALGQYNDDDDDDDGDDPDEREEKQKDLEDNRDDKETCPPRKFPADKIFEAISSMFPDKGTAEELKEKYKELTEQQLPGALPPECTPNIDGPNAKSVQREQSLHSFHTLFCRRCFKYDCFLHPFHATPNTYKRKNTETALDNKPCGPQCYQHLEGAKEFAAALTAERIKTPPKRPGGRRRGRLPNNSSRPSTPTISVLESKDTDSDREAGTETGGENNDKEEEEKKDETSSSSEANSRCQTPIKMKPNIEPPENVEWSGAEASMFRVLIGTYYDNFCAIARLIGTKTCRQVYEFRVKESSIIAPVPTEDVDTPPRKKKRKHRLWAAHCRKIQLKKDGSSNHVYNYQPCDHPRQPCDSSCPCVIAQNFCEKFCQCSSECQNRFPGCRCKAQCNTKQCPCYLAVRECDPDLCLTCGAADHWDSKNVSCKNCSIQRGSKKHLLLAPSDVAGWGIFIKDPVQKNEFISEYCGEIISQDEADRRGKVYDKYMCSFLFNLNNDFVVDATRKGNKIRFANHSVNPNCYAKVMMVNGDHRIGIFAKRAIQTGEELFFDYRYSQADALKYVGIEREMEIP

SMILES: CCCc1cc(C)[nH]c(=O)c1CNC(=O)c1cc(-c2ccnc(N3CCN(C)CC3)c2)cc2c1cnn2C(C)C
- log2FC [1]: 0.46
- log2FC [2]: -0.48
- log2FC [3]: -0.39
- log2FC [4]: 1.1
- log2FC [5]: -0.38
- log2FC [6]: -0.47
- log2FC [7]: -0.89
- log2FC [8]: -0.39
- log2FC [9]: -0.76
- log2FC [10]: -0.53

SMILES: OC[C@H]1O[C@@H](n2cnc3cc(Cl)c(Cl)cc32)[C@H](O)[C@@H]1O
- log2FC [11]: -1.13
- log2FC [12]: -0.98
- log2FC [13]: 0.82
- log2FC [14]: 0.49
- log2FC [15]: -0.43
- log2FC [16]: 0.46
- log2FC [17]: -0.83
- log2FC [18]: -0.68
- log2FC [19]: -0.87
- log2FC [20]: -0.71
- log2FC [21]: 0.95
- log2FC [22]: 0.43
- log2FC [23]: -0.67
- log2FC [24]: 0.41
- log2FC [25]: 0.67
- log2FC [26]: -0.74

From ChEMBL document CHEMBL5674883, “The Heterochromatin Landscape in Migrating Cells and the Importance of H3K27me3 for Associated Transcriptome Alterations” (Cells, 2018)
